Results: article PMC9029315 (RSC Advances, 2021)
In brackets after ≈: the same amount, converted by molar mass. Like-named read-outs stand apart in the source and are kept apart here.

What was measured:
M. tb H37Rv strain [1] = conditions: cited from earlier work
M. tb H37Rv strain [2] = experiment: Anti-TB activity, microplate alamarBlue assay; type: cell-based, Mycobacterium tuberculosis; conditions: H37Rv MIC values converted to μM; for H37Rv, MIC: MABA; for MIC: Mycobacterium tuberculosis, H37RV, read-out: H37Rv, MIC, MABA
How it was run: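 Whole-cell M. tuberculosis H37Rv growth inhibition by microplate alamarBlue assay. MIC is the lowest concentration giving at least 90% reduction of bacterial growth, averaged over three individual measurements. It was then converted to molar units. Front-line anti-TB drugs served as positive controls.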

[3] = system: KNS42 cells (paediatric GBM); experiment: KNS42 cell proliferation assay; type: cell-based; conditions: Homo sapiens, KNS-42, 72 h, read-out: KNS42 prolif., IC50
How it was run: (§1)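 Human cells were kept at 37 °C, 5% CO2 with pen/strep in RPMI/10% FBS (KNS42, BT-12, BT-16), EMEM/10% FBS (DAOY) or DMEM/15% FBS (HFF1). Seeding was 2000 cells/well (KNS42 4000), followed by overnight attachment. Compound medium (0.5, 1, 2.5, 5, 7.5, 10) or 0.1% DMSO control was then applied for 72 h. MTT absorbance was read at 570/600 nm, background subtracted, and IC50 calculated.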

healthy cells = conditions: read-out: Cytotoxicity to healthy cells, IC50; cited from earlier work
Vero cells = experiment: Cytotoxicity against Vero cells; type: cell-based; conditions: SI = IC50(Vero)/MIC(H37Rv)
BT12 cells (AT/RT) [4] = experiment: BT12 cell viability assay; type: cell-based; conditions: Homo sapiens, BT-12, 72 h, read-out: BT12 viability, IC50
How it was run: (§2)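 Cultures were grown at 37 °C, 5% CO2 with pen/strep in RPMI/10% FBS (BT-12, BT-16), EMEM/10% FBS (DAOY) or DMEM/15% FBS (HFF1). Cells were plated at 2000 per well and incubated overnight. They were then exposed for 72 h to test compound (0.5–10, six levels) or 0.1% DMSO medium. PrestoBlue fluorescence was read at 560/590 nm, background removed, and IC50 derived.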

BT12 cells (AT/RT) [5] = experiment: BT12 cell proliferation assay; type: cell-based; conditions: Homo sapiens, BT-12, 72 h, read-out: BT12 prolif., IC50
How it was run: as §1

BT16 cells (AT/RT) [6] = experiment: BT16 cell viability assay; type: cell-based; conditions: Homo sapiens, BT-16, 72 h, read-out: BT16 viability, IC50
How it was run: as §2

BT16 cells (AT/RT) [7] = experiment: BT16 cell proliferation assay; type: cell-based; conditions: Homo sapiens, BT-16, 72 h, read-out: BT16 prolif., IC50
How it was run: as §1

[8] = system: DAOY cells (medulloblastoma); experiment: DAOY cell viability assay; type: cell-based; conditions: Homo sapiens, 72 h, read-out: DAOY viability, IC50
How it was run: as §2

[9] = system: DAOY cells (medulloblastoma); experiment: DAOY cell proliferation assay; type: cell-based; conditions: Homo sapiens, 72 h, read-out: DAOY prolif., IC50
How it was run: as §1

[10] = system: HFF1 non-neoplastic human fibroblasts; experiment: HFF1 cell viability assay; type: cell-based; conditions: HFF-1, 72 h, read-out: HFF1 viability, IC50
How it was run: as §2

[11] = system: HFF1 non-neoplastic human fibroblasts; experiment: HFF1 cell proliferation assay; type: cell-based; conditions: HFF-1, 72 h, read-out: HFF1 prolif., IC50
How it was run: as §1

[12] = molecular target: cannabinoid receptor 2 (CB2); conditions: read-out: CB2 agonistic activity, EC50; cited from earlier work
human THP-1 cells = conditions: cited from earlier work
[13] = system: carbonic anhydrase 9 (CA9) gene; experiment: Transcriptional analysis of KNS42 cells, CA9 expression; type: cell-based, human; conditions: 10 μM, 72 hours, versus untreated, p < 0.01
How it was run: (§3)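 KNS42 cells in RPMI/10% FBS with pen/strep, 37 °C, 5% CO2, were treated with test compound at 10 for 72 h. Cells were PBS-washed, scraped and pelleted. RNA was TRIzol-extracted, resuspended in DEPC water and quantified by Qubit broad-range assay. Samples underwent DNBSEQ eukaryotic stranded transcriptome resequencing to determine differential expression.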

[14] = system: spleen tyrosine kinase (SYK) gene; experiment: Transcriptional analysis of KNS42 cells, SYK expression; type: cell-based, human; conditions: 10 μM, 72 hours, versus untreated, p < 0.05
How it was run: as §3

KNS42 cells = experiment: Transcriptional analysis of KNS42 cells, differential gene expression; type: cell-based, human; conditions: 10 μM, 72 hours, fold change ≥ 8, P < 0.05
How it was run: as §3

SMILES	H37Rv, MIC (M. tb H37Rv strain [2]) [µM]	IC50 [3] [µM]	MIC (M. tb H37Rv strain [2]) [µM]	other results
CC[C@@H](CO)NCCN[C@@H](CC)CO [EMB, ethambutol]				H37Rv, MIC (M. tb H37Rv strain [1]): 1 (ref. [6]) μg mL^−1
O=C(NC(=O)c1cc2c(F)cc(F)cc2[nH]1)c1cccc(Cl)c1 [Compound 11b, N-(3-Chlorobenzoyl)-4,6-difluoro-1H-indole-2-carboxamide]	>96	> 10		
Cc1ccc2[nH]c(C(=O)NC(C)C34CC5CC(CC(C5)C3)C4)cc2c1 (centres unmarked) [Compound 8d, N-(1-(Adamantan-1-yl)ethyl)-5-methyl-1H-indole-2-carboxamide]		> 10	2.97 (≈ 0.999 µg/mL)	
NNC(=O)c1ccncc1 [INH, isoniazid]				H37Rv, MIC (M. tb H37Rv strain [1]): 0.04 (ref. [6]) μg mL^−1
O=C(c1cc2c(F)cc(F)cc2[nH]1)N1CCNCC1 [Compound 14, (4,6-Difluoro-1H-indol-2-yl)(piperazin-1-yl)methanone]	>121	> 10	> 121	
Cc1cc(C)c2cc(C(=O)NC34CC5CC(CC(C5)C3)C4)[nH]c2c1 [Compound 2, N-(1-adamantyl)-4,6-dimethylindole-2-carboxamide]				MIC (M. tb H37Rv strain [1]): 0.012 µM (≈ 0.00387 µg/mL); IC50 (healthy cells): > 200 µM
COc1ccc2[nH]c(C(=O)NC(C)C34CC5CC(CC(C5)C3)C4)cc2c1 (centres unmarked) [Compound 8c, N-(1-(Adamantan-1-yl)ethyl)-5-methoxy-1H-indole-2-carboxamide]	5.67	> 10	< 6	
CC(NC(=O)c1cc2ccc(Br)cc2[nH]1)C12CC3CC(CC(C3)C1)C2 (centres unmarked) [Compound 8f, N-(1-(Adamantan-1-yl)ethyl)-6-bromo-1H-indole-2-carboxamide]		> 10	0.62 (≈ 0.249 µg/mL)	SI (selectivity index) (Vero cells): 64
CC(NC(=O)c1cc2cc(Cl)ccc2[nH]1)C12CC3CC(CC(C3)C1)C2 (centres unmarked) [Compound 8e, N-(1-(Adamantan-1-yl)ethyl)-5-chloro-1H-indole-2-carboxamide]		> 10		
O=C(NC(=O)c1cc2c(F)cc(F)cc2[nH]1)c1cccc(F)c1 [Compound 11a, 4,6-Difluoro-N-(3-fluorobenzoyl)-1H-indole-2-carboxamide]	>101	> 10	> 96	
CC(NC(=O)c1cc2ccccc2[nH]1)C12CC3CC(CC(C3)C1)C2 (centres unmarked) [Compound 8a, N-(1-(Adamantan-1-yl)ethyl)-1H-indole-2-carboxamide]		> 10	6.2 (≈ 2 µg/mL)	H37Rv, MIC (M. tb H37Rv strain [1]): > 15.5 µM
O=C(NCc1ccccc1)c1cc2c(F)cc(F)cc2[nH]1 [Compound 9a, N-Benzyl-4,6-difluoro-1H-indole-2-carboxamide]	>112	9.85	> 112	IC50 (BT12 cells (AT/RT) [4]): 0.89 µM; IC50 (BT12 cells (AT/RT) [5]): 7.44 µM; IC50 (BT16 cells (AT/RT) [6]): 1.81 µM; IC50 (BT16 cells (AT/RT) [7]): 6.06 µM; IC50 [8]: > 10 µM; IC50 [9]: > 10 µM; IC50 [10]: 119 µM; IC50 [11]: 65 µM
CC(NC(=O)c1cc2c(F)cc(F)cc2[nH]1)C12CC3CC(CC(C3)C1)C2 (centres unmarked) [Compound 8h, N-(1-(Adamantan-1-yl)ethyl)-4,6-difluoro-1H-indole-2-carboxamide]		> 10		
O=C(NC12CC3CC(CC(C3)C1)C2)c1cc2ccccc2[nH]1 [Compound 3, N-(1-adamantyl)-indole-2-carboxamide]		> 10		EC50 [12]: 0.98 µM; Cytotoxicity against human THP-1 cells (human THP-1 cells): non-cytotoxic up to 50
O=C(NNc1ccccc1)c1cc2c(F)cc(F)cc2[nH]1 [Compound 9b, 4,6-Difluoro-N′-phenyl-1H-indole-2-carbohydrazide]	>111	> 10	> 96	
COc1cccc2[nH]c(C(=O)NC(C)C34CC5CC(CC(C5)C3)C4)cc12 (centres unmarked) [Compound 8b, N-(1-(Adamantan-1-yl)ethyl)-4-methoxy-1H-indole-2-carboxamide]		> 10		
O=C(NC12CC3CC(CC(C3)C1)C2)c1ccc(NC(=O)c2cc3c(F)cc(F)cc3[nH]2)cc1 [Compound 20, N-(4-((Adamantan-1-yl)carbamoyl)phenyl)-4,6-difluoro-1H-indole-2-carboxamide]	>71	> 10	> 71	
O=C(c1cc2c(F)cc(F)cc2[nH]1)N1CCN(C(=O)C23CC4CC(CC(C4)C2)C3)CC1 [Compound 15, (Adamantan-1-yl)(4-(4,6-difluoro-1H-indole-2-carbonyl)piperazin-1-yl)methanone]	>75	6.62		IC50 (BT12 cells (AT/RT) [4]): 3.16 µM; IC50 (BT12 cells (AT/RT) [5]): > 10 µM; IC50 (BT16 cells (AT/RT) [6]): 5.89 µM; IC50 (BT16 cells (AT/RT) [7]): > 10 µM; IC50 [8]: > 10 µM; IC50 [9]: > 10 µM; IC50 [10]: 19.4 µM; IC50 [11]: 17.4 µM; Downregulation of CA9 expression [13]: 15 fold; Downregulation of SYK expression [14]: 9 fold; Number of genes with downregulated expression (KNS42 cells): 9 genes
CC(NC(=O)c1cc2c(Cl)cc(Cl)cc2[nH]1)C12CC3CC(CC(C3)C1)C2 (centres unmarked) [Compound 8g, N-(1-(Adamantan-1-yl)ethyl)-4,6-dichloro-1H-indole-2-carboxamide]		> 10	0.32 (≈ 0.125 µg/mL)	SI (selectivity index) (Vero cells): 128
